Most compounds without a hit are left out; they make up all but 2% or so of the library.
T cell HTS: modulates CD8 T cell binding to vesicles; actives 0.068% (n = 330,000); response (vesicle binding), % at 7 µM; 2C CD8+ T cell-vesicle binding, flow cytometry; stronger effect = lower value;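 active means response, share of CD8 T cells binding vesicles, and their 90th percentile fluorescence all below set limits, cut at about 80% in these data, passing the limit was not always enough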;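 further: values below 100% mean blocked vesicle binding to the CD8+ T cells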
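Material: murine 2C transgenic CD8+ T lymphocytes / Also added: QL9-peptide-loaded Drosophila micro-vesicles bearing Ld, ICAM-1 and B7-1 / Schedule: binding step 1.5 h, 37 °C, antibody labelling 20 min, ice / Signal: flow cytometry, PE anti-B7-1 (FL2) versus Alexa647 anti-CD8 (FL8), PFA-fixed / Evaluation: percent CD8+ FL2 mean versus row control / Benchmarks: naked versus QL9-loaded vesicles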
NR2E3 ag-1: agonists of human NR2E3 nuclear receptor; Q9Y5X4; actives 0.35% (n = 360,000); inhibition of corepressor binding, % at 3.98 µM; CHO-S Gal4-NCOR/VP16-NR2E3 two-hybrid, luciferase; AID 602229;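 active means inhibition above the mean of all tested compounds plus 3 SD, cut at about 70% in these data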;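 further: higher means lower luciferase signal from less NR2E3 corepressor binding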
Target sequence (Q9Y5X4 whole entry, looked up, the tested form may be a part): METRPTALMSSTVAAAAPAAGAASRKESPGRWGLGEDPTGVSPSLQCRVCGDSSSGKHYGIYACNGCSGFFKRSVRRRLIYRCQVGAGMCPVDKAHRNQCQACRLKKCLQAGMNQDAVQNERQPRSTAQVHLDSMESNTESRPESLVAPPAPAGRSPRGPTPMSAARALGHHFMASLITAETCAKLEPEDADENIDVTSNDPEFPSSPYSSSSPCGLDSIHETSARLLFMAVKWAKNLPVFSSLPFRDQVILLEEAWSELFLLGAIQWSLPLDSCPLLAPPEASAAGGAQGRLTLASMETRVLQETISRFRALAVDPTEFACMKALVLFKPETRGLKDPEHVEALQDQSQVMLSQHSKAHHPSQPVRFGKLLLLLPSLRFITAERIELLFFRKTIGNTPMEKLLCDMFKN
NR2E3 ag-2: activates human photoreceptor nuclear receptor NR2E3; Q9Y5X4; GST-NR2E3/biotin-RetCOR TR-FRET, 1536-well; inhibition of corepressor binding, % at 4.78 µM; actives 0.12% (n = 320,000); AID 2300;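 active means percent inhibition above the cutoff of mean plus 3 SD of all tested compounds, set per screening campaign, cut at about 20% in these data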
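system = GST-tagged NR2E3 plus biotinylated RetCOR corepressor | input = 1.35 nM GST-NR2E3 | also added = 7 nM biotin-RetCOR | schedule = 5 h incubation at 4 °C | measured by = TR-FRET with europium anti-GST and streptavidin-D2, 340 nm excitation | read-out = percent loss of FRET ratio relative to control wells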
GAA850 FXN act: activators of GAA850 frataxin (FXN) promoter; activation, % at 6 µM; HEK293 lucGAA850 FXN promoter luciferase reporter, 24 h; percent of 10 µM SAHA response; actives 0.56% (n = 360,000);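 active means activation above the average of all compounds screened plus 3 SD, cutoff fixed separately per campaign, cut at about 7.5% in these data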
Myeloid diff 2: promotes myeloid progenitor differentiation. ER-HoxA9 myeloid progenitors, lysozyme-GFP differentiation, flow cytometry. calls only at 10 µM. actives 1% (n = 360,000);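 active means normalized GFP-positive differentiation at or above the plate's own cutoff, the solvent-only control mean plus 3 SD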;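 further: cells exposed to compound for four days before flow analysis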
Myeloid diff CP1: myeloid differentiation induction | shares compounds with Myeloid diff 2 | ER-HoxA9 myeloid progenitors, GFP/Mac1 double-positive flow | calls only | actives 2% (n = 2,300) | AID 651706;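 active means share of green or green-and-red cells above 9 and 9% in run 1 or 4 and 3% in run 2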
GFP autofluor: flagged as fluorescent in myeloid differentiation counter-screen | ER-HoxA9 myeloid progenitors, no estrogen, GFP autofluorescence flow cytometry; vehicle wells 0%, positive control 100% | fluorescence response, % (no concentration beside the values) | actives 7.4% (n = 2,300) | AID 651707 | shares compounds with Myeloid diff 2;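 active means over 5% cells positive for green fluorescent reporter, or over 2% positive for both it and APC stain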
Each line names hits and unclear results; the compound was inactive in the other large screens (follow-up assays come after a bar, where shown).

CC(=O)N1c2ccc(S(=O)(=O)NCC3CCC(C(=O)Nc4ncccc4C)CC3)cc2CC1C (configuration not stated)	none
O=C1/C(=C/c2cccs2)SC(=S)N1c1cccc(O)c1	none
CCOC(=O)c1cnc(-c2ccccc2O)nc1Cl	none
CC1=Nc2nc(N3CCCCC3)c(C#N)c3c4c(nc(c23)N1)N(c1ccc(C(C)C)cc1)C(=O)C4	Myeloid diff 2 active | Myeloid diff CP1 inactive | GFP autofluor inactive
CNC(=S)N/N=C(\C)c1ccc(Cl)c(Cl)c1	none
COc1ccc(-c2nc(CN3CCC(C(=O)N4CCc5ccccc54)CC3)c(C)o2)cc1OC	none | Myeloid diff CP1 inactive | GFP autofluor inactive
Cc1cc(C)c2cc(C#N)c(NCCNC(=O)c3cccnc3)nc2c1	none (no result: T cell HTS, NR2E3 ag-1, NR2E3 ag-2, GAA850 FXN act)
COc1ccc(CCNS(=O)(=O)c2cccc(F)c2)cc1OC	none | Myeloid diff CP1 inactive | GFP autofluor inactive
COC(=O)[C@]1(C)N[C@H](c2ccc(SC3CCCCC3)c(OC)c2)[C@@H]2C(=O)N(C)C(=O)[C@@H]21	none (no result: T cell HTS)
CCCC(C)(C)C(=O)N1CCC1(C)C(=O)NS(=O)(=O)c1ccc(Br)cc1 (configuration not stated)	none (no result: T cell HTS, NR2E3 ag-2)
Cc1cc(C)nc(/N=C(/NC(=O)Nc2cccc(Cl)c2)Nc2ccccc2)n1	none | Myeloid diff CP1 inactive | GFP autofluor inactive
COc1cc(OC)cc(-c2cc3nc(C)cc(N4CCN(C(=O)c5ccco5)CC4)n3n2)c1	none (no result: NR2E3 ag-1, GAA850 FXN act, Myeloid diff 2)
CNc1ccc([N+](=O)[O-])cc1-c1nc2ccccc2[nH]c1=O	Myeloid diff 2 active | Myeloid diff CP1 inactive | GFP autofluor inactive
COC(=O)c1ccc(NC(=O)c2cc(-c3ccccn3)nc3ccccc23)cc1	Myeloid diff 2 active | Myeloid diff CP1 inactive | GFP autofluor inactive
O=C(NCC(=O)N1CC=C(c2ccccc2)CC1)c1ccc(OC(F)F)cc1	none (no result: NR2E3 ag-2) | Myeloid diff CP1 inactive | GFP autofluor inactive
NC(=O)NNC1=Nc2cccc3cccc1c23	none | Myeloid diff CP1 inactive | GFP autofluor inactive
COCc1cc(C)n(CC(=O)Nc2ccccc2C(=O)OC)c(=O)c1C#N	none | Myeloid diff CP1 inactive | GFP autofluor inactive
COc1ccc(NC(=O)C2CCC(=O)N2)cc1 (configuration not stated)	none | Myeloid diff CP1 inactive | GFP autofluor inactive
CC(=O)Nc1ccc(N=NN2CCOCC2)cc1	none | Myeloid diff CP1 inactive | GFP autofluor inactive
Fc1ccc(/C=N/Nc2ncnc3nc[nH]c23)cc1F	none
O=C(Nc1cnc2ccccc2c1)N1CCOCC1	none | Myeloid diff CP1 inactive | GFP autofluor inactive
CCOC(=O)[C@]12CCCC=C1N(CCC1=CCCCC1)C(=O)[C@H](CC(=O)N1CCCC1)C2	none (no result: T cell HTS, NR2E3 ag-1, NR2E3 ag-2, GAA850 FXN act)
CC1CCN(CCOc2ccc(OCc3ccccc3)cc2)CC1	none
Cc1cccc(-c2nnc(-c3cccc(NC(=O)Cc4cccs4)c3)o2)c1	none | Myeloid diff CP1 inactive | GFP autofluor inactive
CCN(C(=O)CCS(=O)(=O)c1cccc2nonc12)c1ccc(C)c(C)c1	none
Cc1ccc2nc3c(cc2c1)CN(Cc1ccco1)C(=NCC1CCCO1)S3 (configuration not stated)	none | Myeloid diff CP1 inactive | GFP autofluor inactive
CCN(CC)CCN(C(=O)c1ccc2c(c1)CCCC2)c1nc2c(C)cccc2s1	none
COc1ccc(C(=O)C(C)[n+]2ccc(C)c3ccccc32)cc1[N+](=O)[O-] (configuration not stated)	Myeloid diff 2 active | Myeloid diff CP1 inactive | GFP autofluor inactive
Cc1nc2nc(-c3ccco3)[nH]n2c(=O)c1C	none | Myeloid diff CP1 inactive | GFP autofluor inactive
Cc1c(CN(C)C)c2c(n1Cc1ccccc1)C(=O)c1ccc(Br)cc1-2	none
CCCN1C(=O)/C(=C\C=C2/Sc3ccccc3N2CCO)SC1=S	Myeloid diff 2 active | Myeloid diff CP1 inactive | GFP autofluor 6.5
Cc1ccc(Cl)cc1N1CCN(Cc2nc3c(c(=O)[nH]c(=O)n3C)n2CCc2ccccc2)CC1	none | Myeloid diff CP1 inactive | GFP autofluor inactive
COc1cc(C(=O)Nc2ccc3c(c2)N(C(=O)CN2CCN(C)CC2)c2ccccc2CC3)cc(OC)c1OC	none
O=C(Nc1ccc(F)cc1F)N1CCCN(c2ccc(C(F)(F)F)cn2)CC1	none
CCN(CC)C(=O)CSc1ncnc2c(-c3cccs3)nsc12	none | Myeloid diff CP1 inactive | GFP autofluor inactive
O=S(=O)(Nc1cccnc1)c1ccccc1	none
COCC1CCN(C(=O)c2ccc3nc(Cc4cccc(Cl)c4)oc3c2)CC1	none (no result: T cell HTS, NR2E3 ag-2)
O=C1NC[C@H](CCCCN2C[C@H](Cc3ccc(O)cc3)N(CCc3ccccc3)C(=O)C2=O)N(CCC2CCCCC2)C1=O	none (no result: T cell HTS, NR2E3 ag-2, GAA850 FXN act)
CCn1c(=O)c(C(=O)NC(C)c2ccccc2)c(O)c2ccccc21 (configuration not stated)	Myeloid diff 2 active (no result: NR2E3 ag-2) | Myeloid diff CP1 inactive | GFP autofluor inactive
C[n+]1ccccc1/C=C/c1ccc2ncccc2c1	Myeloid diff 2 active (no result: NR2E3 ag-2) | Myeloid diff CP1 active | GFP autofluor inactive
COc1ccc(NS(=O)(=O)c2ccc3oc(SC4CCOC4=O)nc3c2)cc1 (configuration not stated)	none | Myeloid diff CP1 inactive | GFP autofluor inactive
Clc1ccc(Cn2ncc3c(N4CCN(c5ccccc5)CC4)ncnc32)cc1	Myeloid diff 2 active (no result: T cell HTS, NR2E3 ag-2) | Myeloid diff CP1 active | GFP autofluor inactive
COc1ccccc1N1CCN(S(=O)(=O)CCNC(=O)CCc2ccccc2)CC1	none (no result: T cell HTS, NR2E3 ag-2)
Cn1c(=O)c2cc(NC(=O)CCc3ccc4c(c3)OCO4)ccc2n1Cc1ccc(F)cc1	none (no result: T cell HTS, NR2E3 ag-2)
COc1ccc(-n2c(SC(C)C(=O)Nc3ncc(Cl)cc3Cl)nc3ccccc32)cc1 (configuration not stated)	Myeloid diff 2 active | Myeloid diff CP1 inactive | GFP autofluor inactive
N#CCCSc1nc(N2CCOCC2)c2c(c1C#N)CCCC2	none | Myeloid diff CP1 inactive | GFP autofluor inactive
COc1ccc(NC(=S)Nc2cc(C)ccn2)c(OC)c1	none
CCN(CC)c1c(C)nc2ccc(C(=O)NCc3ccc4c(c3)OCO4)cn12	none (no result: T cell HTS, NR2E3 ag-2)
CCN(Cc1ccccc1)C(=O)C1CCN(C/C(C)=C/c2ccccc2)CC1	none | Myeloid diff CP1 inactive | GFP autofluor inactive
COc1ccc(Oc2nc(-c3ccccn3)nc3ccccc23)cc1	none
Cc1ccc2c(nc3s/c(=C\c4ccc(-c5ccccc5C(=O)O)o4)c(=O)n32)c1C	none | Myeloid diff CP1 inactive | GFP autofluor 13
Nc1nc(-c2ccccn2)nc(N)c1Cc1ccccc1F	none
COCc1cn(CC(C)n2c(=O)c3ccccc3n2Cc2cc(C(C)C)no2)nn1 (configuration not stated)	none (no result: T cell HTS, NR2E3 ag-1, NR2E3 ag-2, GAA850 FXN act)
